According to ChEMBL document CHEMBL1155475, “Semisynthesis and pharmacological activities of thyroxine analogs: Development of new angiogenesis modulators” (2010):

Experiments:
Assay type in all cases: functional
[1] = species: Gallus gallus; assay: Stimulation of angiogenesis of fertilized chicken egg membrane assessed as stimulation of blood vessel formation at 10 ug/CAM after 48 hrs by CAM assay
Summary of the method: (§1)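 Chick chorioallantoic membrane model. Filter disks are soaked in 3 mg/mL cortisone acetate in 95% ethanol, air-dried, then saturated with test agent, L-T4 or FGF, and placed on the CAM. Agents are tested at 10 µg/CAM. Tissue beneath the disk is harvested after 48 h and examined by stereomicroscope at 50× with digital image capture. Data are mean ± SEM, n = 8.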

[2] = test system: Mus musculus; assay: Stimulation of angiogenesis in Matrigel plug implanted C57BL/6 mouse assessed as increase of hemoglobin level after 14 days at 10 ug/plug by Matrigel assay
Summary of the method: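 Mouse subcutaneous Matrigel plug. Matrigel is kept cold and compound is added with or without agonist. Plugs are injected subcutaneously at three sites per animal, 100 µL total. On day 14 the plugs are collected, homogenized in ddH2O and centrifuged 4000 rpm for 10 min. Supernatant is mixed with Drabkin's reagent for 15–30 min, A540 is read, and hemoglobin (mg/mL) is taken from a standard curve. Three implants per mouse, n = 6 per group.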

[3] = species: Gallus gallus; assay: Antiangiogenesis of fertilized chicken egg membrane assessed as inhibition of FGF-induced blood vessel formation at 10 ug/CAM after 48 hrs by CAM assay; summary of the method: as §1

| Compound | Activity [1] | Activity [2] | inhibition [3] |
| --- | --- | --- | --- |
| N[C@@H](Cc1cc(I)c(Oc2cc(I)c(O)c(I)c2)c(I)c1)C(=O)O [LEVOTHYROXINE] | 88% | 100% |  |
| CC(C)(C)OC(=O)NC(Cc1cc(I)c(Oc2cc(I)c(OCC3CO3)c(I)c2)c(I)c1)C(=O)OCC1CO1 (configuration not stated) | 56% | 0% |  |
| CCNC(Cc1cc(I)c(Oc2cc(I)c(O)c(I)c2)c(I)c1)C(=O)OCC (configuration not stated) |  |  | 38% |
| CCCC(=O)NC(Cc1cc(I)c(Oc2cc(I)c(O)c(I)c2)c(I)c1)C(=O)O (configuration not stated) | 34% | 62% |  |
| CCNC(Cc1cc(I)c(Oc2cc(I)c(O)c(I)c2)c(I)c1)C(=O)O (configuration not stated) | 86% | 45% |  |
| CC(C)[Si](OC(=O)C(Cc1cc(I)c(Oc2cc(I)c(OCC3CO3)c(I)c2)c(I)c1)NC(=O)OC(C)(C)C)(C(C)C)C(C)C (configuration not stated) | 34% | 0% |  |
| CNC(Cc1cc(I)c(Oc2cc(I)c(O)c(I)c2)c(I)c1)C(=O)O (configuration not stated) | 44% | 87% |  |
| CC(C)[Si](OC(=O)C(Cc1cc(I)c(Oc2cc(I)c(O)c(I)c2)c(I)c1)NC(=O)OC(C)(C)C)(C(C)C)C(C)C (configuration not stated) | 4% | 0% |  |
| CC(=O)NC(Cc1cc(I)c(Oc2cc(I)c(OC(C)=O)c(I)c2)c(I)c1)C(=O)O (configuration not stated) | 67% | 95% |  |
